Measured values published in ChEMBL document CHEMBL4513216, “Probing the Open Global Health Chemical Diversity Library for Multistage-Active Starting Points for Next-Generation Antimalarials” (ACS Infect Dis, 2020).

Assay: Toxicity liver stage against HepG2, at 10uM
Type: cell-based
Set-up: test concentration 10 uM, cell line HepG2-A16-CD81EGFP
Conditions: human, HepG2-A16-CD81EGFP cells; read-out: INHIBITION
Summary of the method: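 Uninfected HepG2-A16-CD81EGFP cells, 3 × 10^3 per well, 1536-well, plated on prespotted compound at 10 μM final, parasite-free screening media added to match infected plates; puromycin 10 μM positive, DMSO 0.5% negative; run in parallel with 48 h PbLuc assay at 37 °C, 5% CO2; viability by CellTiter-Glo luminescence, normalized to controls.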

Compared with `CC(C)CNC(=O)CN(CC(=O)NCC(C)C)S(C)(=O)=O`, `CC(C)N(C(=O)Cn1nnnc1CCc1ccccc1)C(C)C` is higher in cytotoxicity at 10 µM: -12.2% for the first, 7.1% for the second.

Compared with `Cc1cccc2c1nc1n2[C@@H](CNC(=O)c2ccccn2)COC1`, `CNS(=O)(=O)c1ccc(CNC(=O)c2cc(-c3ccccn3)no2)cc1` is lower in cytotoxicity at 10 µM: 6.49% for the first, -11.4% for the second.

First: COc1ccc2c(c1)OC1(CCN(Cc3cccc(C)c3)CC1)CC2=O
Second: COc1ccc(C(=O)Nc2ccccc2-c2ccc(=O)n(C)n2)cc1
The cytotoxicity at 10 µM of the first is higher: 5.5% for the first, 2.11% for the second.

Compared with `NC(=O)CN1CC(O)c2ccccc2S1(=O)=O` (stereo not given), `COCC(=O)N1CC[C@@H](O)[C@@H]1Cc1ccccc1` is lower in cytotoxicity at 10 µM: 4.37% for the first, -1.26% for the second.

First: O=C(CCc1nnc2ccccn2c1=O)NCc1cccnc1
Second: CSCC1CCN(C(=O)c2ccccc2NCc2cccnc2)C1 (stereo not given)
The cytotoxicity at 10 µM of the first is higher: -1.74% for the first, -3.33% for the second.

First: O=S(=O)(Nc1cnc(N2CCCC2)nc1)c1ccc(C(F)(F)F)cc1
Second: CCS(=O)(=O)c1ccc(N2CCC(NC(=O)C3CCCCC3)CC2)cc1
The cytotoxicity at 10 µM of the first is lower: 3.15% for the first, 12% for the second.

Compared with `CCN1CCc2cc(C(=O)N(C)C)c(NCC3CC3)nc2CC1`, `CCC(=O)N1CCC(c2ncc3c(n2)CCNC3)CC1` is lower in cytotoxicity at 10 µM: 4.65% for the first, -22.5% for the second.

Compared with `Cc1nc(CN2C(=O)CCC23CCN(c2ncccc2C)CC3)cs1`, `Cc1ccccc1-c1cncc(C2CCN(S(=O)(=O)N(C)C)CC2)n1` is higher in cytotoxicity at 10 µM: -2.07% for the first, 0.0706% for the second.

Going from `CCC1=NN2C(=N)/C(=C/c3cccc(Cl)c3)C(=O)N=C2S1` to `Cc1ccccc1Cn1nnc2cc3c(cc2c1=O)OCCO3`, the cytotoxicity at 10 µM rises from -11.8% to 1.11%.

First: Cn1c(=O)n(C)c2nc(Br)c(CC(=O)c3ccccc3)n2c1=O
Second: CCCc1n[nH]c(=O)n1Cc1ccccc1F
The cytotoxicity at 10 µM of the first is lower: 0.9% for the first, 2.24% for the second.

Compared with `CCC(C)NC(=O)Cn1ncc2c1c(C)nn2CC` (stereo not given), `Cc1nnc(CN(C)CC(=O)N2CCCC(C)CC2)n1C` (stereo not given) is higher in cytotoxicity at 10 µM: 3.24% for the first, 10.6% for the second.

Compared with `Cc1ccnc(NC(=O)c2cnc(C3CCCNC3)cn2)c1` (stereo not given), `Cc1cc2n(n1)CC(CNCCNC(=O)c1ccc(F)cc1)CN2` (stereo not given) is higher in cytotoxicity at 10 µM: 3.33% for the first, 6.15% for the second.

Compared with `CC1(C(=O)NCc2cc(F)cc(F)c2)CCOCC1`, `CCCNC(=O)c1cc(Br)cc(S(=O)(=O)N2CCOCC2)c1F` is lower in cytotoxicity at 10 µM: 4.32% for the first, -5.12% for the second.

Going from `Cc1ccc(-c2noc(CNCC3CN(C)CCO3)n2)cc1F` (stereo not given) to `CCc1cc(N2CCC(NC(=O)CCC3CCCO3)CC2)ncn1` (stereo not given), the cytotoxicity at 10 µM rises from -1.51% to 8.31%.

Compared with `Cc1nc(CN2CCOC3(CCCC3)C2)oc1C`, `CC(C(=O)NC1(C#N)CCCCC1)N1CCc2c(ncn2C)C1` (stereo not given) is higher in cytotoxicity at 10 µM: 4.56% for the first, 7.04% for the second.

First: Cc1cc(N(Cc2ccccn2)C2CC2)n2nc(C(F)(F)F)nc2n1
Second: Cc1ncc(CN(C)CC(O)c2cccc(C(F)(F)F)c2)s1 (stereo not given)
The cytotoxicity at 10 µM of the first is lower: -5.83% for the first, 1.86% for the second.

First: COc1ccc(CN(C(=O)C2CCCS2)c2ccncc2)cc1 (stereo not given)
Second: COc1ccc(CC(=O)N2CC[C@@H]3CN(C)S(=O)(=O)[C@@H]3CC2)cc1
The cytotoxicity at 10 µM of the first is higher: 5.57% for the first, 4.33% for the second.

Going from `CC(NC(=O)N(C)C1CC1)c1ccc(Oc2cccnc2)c(F)c1` (stereo not given) to `COc1ccccc1CNC(=O)COc1ccc2c(c1)OCC2O` (stereo not given), the cytotoxicity at 10 µM falls from -1.23% to -3.75%.

Compared with `C=C(C)CN(CC)C(=O)CN1CCCC1C(=O)N(C)C` (stereo not given), `COCCN(C)C(=O)c1cc2c(s1)CCN2C(=O)C1CC1` is lower in cytotoxicity at 10 µM: 8.52% for the first, -7.38% for the second.

First: O=C(c1ccc(-n2ccnc2)nc1)N1CCN2CCCCC2C1 (stereo not given)
Second: CCc1ncc(C(=O)N2CCCN(C3CCCCC3)CC2)cn1
The cytotoxicity at 10 µM of the first is lower: -5.95% for the first, -5.1% for the second.

First: Cc1cnn(CCNCC(O)COc2cccc(C(F)(F)F)c2)c1 (stereo not given)
Second: Cc1ocnc1C(=O)N1CCN(CCOc2ccccc2)CC1
The cytotoxicity at 10 µM of the first is lower: -21.7% for the first, 1.12% for the second.

Compared with `CCc1nnc2n1CCN(C(=O)CCc1ccc3c(c1)OCO3)C2`, `O=C(Nc1nccs1)C1CCN(Cc2cccc3c2OCCO3)CC1` is higher in cytotoxicity at 10 µM: -2.62% for the first, -1.95% for the second.

Compared with `CN(Cc1noc(C(C)(C)C)n1)CC1CCN(CCO)CC1`, `Cn1nnc2c1C(COCC1CC1)CN(C(=O)C1=CCCC1)C2` (stereo not given) is lower in cytotoxicity at 10 µM: 7.17% for the first, -102% for the second.

Going from `CC(=O)N1CCc2cc(Cl)cc(Cl)c2C1` to `CC(C)c1ccc(S(=O)(=O)NC2(CC(N)=O)CCC2)cc1`, the cytotoxicity at 10 µM falls from 11.2% to -2.77%.

Compared with `CCOc1ccccc1C(CC(=O)Nc1ccccc1)NC(C)=O` (stereo not given), `CCOCc1ccc(NC(=O)C(C)C)cc1` is higher in cytotoxicity at 10 µM: -2.86% for the first, 2.25% for the second.

First: CCCN(C(=O)CNC1CCc2ncnn2C1)C1=CCCCC1 (stereo not given)
Second: Cc1ccc(C(=O)N2CCO[C@H]3[C@H](OCC4CCOCC4)CC[C@@H]32)o1
The cytotoxicity at 10 µM of the first is lower: 1.76% for the first, 4.28% for the second.

First: CCc1ccc(CCn2cnc(C#N)n2)cc1
Second: O=C(C1CCOCC1)N1CC[C@H](O)[C@@H]1Cc1cccnc1
The cytotoxicity at 10 µM of the first is higher: -0.224% for the first, -104% for the second.

With `CC1CCN(S(=O)(=O)N2C[C@H](c3ccccc3)[C@@H](N)C2)CC1` the cytotoxicity at 10 µM was -12.1%.
